According to ChEMBL document CHEMBL1123779, “Modifications of primaquine as antimalarials. 4. 5-Alkoxy derivatives of primaquine” (J Med Chem, 1987):

Columns and labels:
Mus musculus [1] = assay: Suppressive blood schizonticidal antimalarial activity evaluated in the trophozoite-induced Plasmodium berghei infection in mice (Mus musculus) at a dose 10 mg/kg given as no. of cures; assay type: functional
Summary of the method: (§1)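 Run at the Rane Laboratory with blood-induced P. berghei infections in mice, five animals per group. A cure is a mouse surviving to 60 days postinfection. Deaths before day 6 are recorded separately as toxic deaths. Activity is scored from the increase in mean survival time over untreated controls, and counts as active when treated MST is more than twice control MST.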

Plasmodium cynomolgi [2] = assay: Radical curative antimalarial activity against Plasmodium cynomolgi in Rhesus monkeys (Macaca mulatta) at 0.316 mg/kg/day over 7 days; cured 3 of 5; assay type: functional
Plasmodium cynomolgi [3] = assay: Cures in Plasmodium cynomolgi infected Rhesus monkeys (Macaca mulatta) on 0.1 mg/kg/day after 7 days; cured 1 of 3; assay type: functional
Mus musculus [4] = assay: Suppressive blood schizonticidal antimalarial activity evaluated in the trophozoite-induced Plasmodium berghei infection in mice (Mus musculus) at a dose 5 mg/kg given as no. of cures; assay type: functional; summary of the method: as §1
Mus musculus [5] = assay: Suppressive blood schizonticidal antimalarial activity evaluated in the trophozoite-induced Plasmodium berghei infection in mice (Mus musculus) at a dose 40 mg/kg given as number of toxic deaths; assay type: ADME, organism-based; parameters: dose 40 mg/kg; settings: in vivo
Summary of the method: (§2)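 Rane Laboratory mouse test with blood-induced P. berghei infection, five mice per group. Toxic deaths are deaths occurring before the 6th day postinfection.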

Mus musculus [6] = assay: Suppressive blood schizonticidal antimalarial activity evaluated in the trophozoite-induced Plasmodium berghei infection in mice (Mus musculus) at a dose 20 mg/kg given as number of toxic deaths; assay type: ADME, organism-based; parameters: dose 20 mg/kg; settings: in vivo; summary of the method: as §2
Plasmodium cynomolgi [7] = assay: Cures in Plasmodium cynomolgi infected Rhesus monkeys (Macaca mulatta) on 1 mg/kg/day after 7 days; cured 2 of 2; assay type: functional
Mus musculus [8] = assay: Suppressive blood schizonticidal antimalarial activity evaluated in the trophozoite-induced Plasmodium berghei infection in mice (Mus musculus) at a dose 2.5 mg/kg given as number of cures; assay type: functional; summary of the method: as §1
Mus musculus [9] = assay: Suppressive blood schizonticidal antimalarial activity evaluated in the trophozoite-induced Plasmodium berghei infection in mice (Mus musculus) at a dose 160 mg/kg given as no. of toxic deaths; assay type: functional; summary of the method: as §2
Plasmodium berghei [10] = assay: Suppressive blood schizonticidal antimalarial activity evaluated in the trophozoite-induced Plasmodium berghei infection in mice (Mus musculus) at a dose 640 mg/kg given as number of toxic deaths; assay type: toxicity, organism-based; parameters: dose 640 mg/kg; settings: in vivo; summary of the method: as §2
Mus musculus [11] = assay: Suppressive blood schizonticidal antimalarial activity evaluated in the trophozoite-induced Plasmodium berghei infection in mice (Mus musculus) at a dose 80 mg/kg given as no. of toxic deaths; assay type: functional; summary of the method: as §2
Mus musculus [12] = assay: Suppressive blood schizonticidal antimalarial activity evaluated in the trophozoite-induced Plasmodium berghei infection in mice (Mus musculus) at a dose 5 mg/kg; assay type: functional; parameters: unit not given beside the values
Summary of the method: (§3)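 Run at the Rane Laboratory in mice infected with blood-induced P. berghei, five animals per group. Activity is the increase in mean survival time over untreated infected controls. A compound counts as active when treated-group MST is more than twice the control MST. Cures are mice surviving at 60 days postinfection.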

Mus musculus [13] = assay: Suppressive blood schizonticidal antimalarial activity evaluated in the trophozoite-induced Plasmodium berghei infection in mice (Mus musculus) at a dose 320 mg/kg given as no. of toxic deaths; assay type: functional; summary of the method: as §2
Plasmodium cynomolgi [14] = assay: Radical curative antimalarial activity against Plasmodium cynomolgi infected Rhesus monkeys (Macaca mulatta) after 7 days at 0.1 mg/kg/day dose; cured 2 of 4; assay type: functional
Plasmodium berghei [15] = assay: Blood schizonticidal activity in trophozoite-induced Plasmodium berghei infected mice (Mus musculus) at 40 mg/kg; numbers cured; assay type: functional; summary of the method: as §1
Plasmodium cynomolgi [16] = assay: Cures in Plasmodium cynomolgi infected Rhesus monkeys (Macaca mulatta) on 0.316 mg/kg/day after 7 days; cured 2 of 3; assay type: functional
Plasmodium cynomolgi [17] = assay: Cures in Plasmodium cynomolgi infected Rhesus monkeys (Macaca mulatta) on 1 mg/kg/day after 7 days; cured 1 of 1; assay type: functional
Mus musculus [18] = assay: Suppressive blood schizonticidal antimalarial activity evaluated in the trophozoite-induced Plasmodium berghei infection in mice (Mus musculus) at a dose 20 mg/kg given as no. of cures; assay type: functional; summary of the method: as §1
Mus musculus [19] = assay: Suppressive blood schizonticidal antimalarial activity evaluated in the trophozoite-induced Plasmodium berghei infection in mice (Mus musculus) at a dose 640 mg/kg given as no. of cures; assay type: functional; summary of the method: as §1
Plasmodium cynomolgi [20] = assay: Cures in Plasmodium cynomolgi infected Rhesus monkeys (Macaca mulatta) on 3.16 mg/kg/day after 7 days; cured 2 of 2; assay type: functional
Mus musculus [21] = assay: Suppressive blood schizonticidal antimalarial activity evaluated in the trophozoite-induced Plasmodium berghei infection in mice (Mus musculus) at a dose 10 mg/kg; assay type: functional; summary of the method: as §3
Mus musculus [22] = assay: Suppressive blood schizonticidal antimalarial activity evaluated in the trophozoite-induced Plasmodium berghei infection in mice (Mus musculus) at a dose 80 mg/kg given as no. of cures; assay type: functional; summary of the method: as §1
Mus musculus [23] = assay: Suppressive blood schizonticidal antimalarial activity evaluated in the trophozoite-induced Plasmodium berghei infection in mice (Mus musculus) at a dose 320 mg/kg given as number of cures; assay type: functional; summary of the method: as §1
Mus musculus [24] = assay: Suppressive blood schizonticidal antimalarial activity evaluated in the trophozoite-induced Plasmodium berghei infection in mice (Mus musculus) at a dose 160 mg/kg given as no. of cures; assay type: functional; summary of the method: as §1
Plasmodium cynomolgi [25] = assay: Cures in Plasmodium cynomolgi infected Rhesus monkeys (Macaca mulatta) on 10.0 mg/kg/day after 7 days; cured 1 of 1; assay type: functional
Plasmodium berghei [26] = assay: Blood schizonticidal antimalarial activity in the trophozoite-induced Plasmodium berghei infection in mice (Mus musculus) at 20 mg/kg; assay type: functional; parameters: unit not given beside the values; summary of the method: as §3
Plasmodium cynomolgi [27] = assay: Cures in Plasmodium cynomolgi infected Rhesus monkeys (Macaca mulatta) on 1 mg/kg/day after 7 days; cured 0 of 1; assay type: functional
Plasmodium cynomolgi [28] = assay: Cures in Plasmodium cynomolgi infected Rhesus monkeys (Macaca mulatta) on 0.316 mg/kg/day after 7 days; cured 3 of 3; assay type: functional
Plasmodium cynomolgi [29] = assay: Cures in Plasmodium cynomolgi infected Rhesus monkeys (Macaca mulatta) on 3.16 mg/kg/day after 7 days; cured 0 of 1; assay type: functional
Plasmodium cynomolgi [30] = assay: Radical curative antimalarial activity against Plasmodium cynomolgi in Rhesus monkeys (Macaca mulatta) at 0.1 mg/kg/day over 7 days; cured 5 of 5; assay type: functional
Plasmodium cynomolgi [31] = assay: Cures in Plasmodium cynomolgi infected Rhesus monkeys (Macaca mulatta) on 0.1 mg/kg/day after 7 days (x7); cured 0 of 2; assay type: functional
Plasmodium cynomolgi [32] = assay: Cures in Plasmodium cynomolgi infected Rhesus monkeys (Macaca mulatta) on 0.316 mg/kg/day after 7 days; cures 2 of 2; assay type: functional
Plasmodium cynomolgi [33] = assay: Radical curative antimalarial activity against Plasmodium cynomolgi in Rhesus monkeys (Macaca mulatta) at 1 mg/kg/day over 7 days; cured 4 of 4; assay type: functional
Mus musculus [34] = assay: Suppressive blood schizonticidal antimalarial activity evaluated in the trophozoite-induced Plasmodium berghei infection in mice (Mus musculus) at a dose 2.5 mg/kg; assay type: functional; summary of the method: as §3
Plasmodium cynomolgi [35] = assay: Cures in Plasmodium cynomolgi infected Rhesus monkeys (Macaca mulatta) on 10.0 mg/kg/day after 7 days; assay type: functional, organism-based
Mus musculus [36] = assay: Suppressive blood schizonticidal antimalarial activity evaluated in the trophozoite-induced Plasmodium berghei infection in mice (Mus musculus) at a dose 40 mg/kg; assay type: functional; parameters: unit not given beside the values; summary of the method: as §3
Plasmodium cynomolgi [37] = assay: Cures in Plasmodium cynomolgi infected Rhesus monkeys (Macaca mulatta) on 0.316 mg/kg/day after 7 days; cured 2 of 4; assay type: functional

**Q.** `COc1cc(NC(C)CCCN)c2nccc(C)c2c1OCCCCCCOCc1ccccc1` (centres undefined) was tested. Which Cures (Mus musculus [1]) did it give?
**A.** 4

**Q.** What about the Cures/no. of animals (Plasmodium cynomolgi [2]) of the same compound?
**A.** 3

**Q.** And the Cures/no. of animals (Plasmodium cynomolgi [3])?
**A.** 1

**Q.** And the Cures (Mus musculus [4])?
**A.** 2

**Q.** What about the Toxic deaths (Mus musculus [5]) of the same compound?
**A.** 5

**Q.** What about the Toxic deaths (Mus musculus [6]) of the same compound?
**A.** 2

**Q.** What about the Cures/no. of animals (Plasmodium cynomolgi [7]) of the same compound?
**A.** 2

**Q.** What about the Cures (Mus musculus [8]) of the same compound?
**A.** 1

**Q.** `CCCCCCOc1c(OC)cc(NC(C)CCCN)c2nc(C)cc(C)c12` (centres undefined) was tested. Which Toxic deaths (Mus musculus [9]) did it give?
**A.** 5

**Q.** And the Toxic deaths (Plasmodium berghei [10])?
**A.** 5

**Q.** What about the Cures (Mus musculus [1]) of the same compound?
**A.** 1

**Q.** And the Toxic deaths (Mus musculus [11])?
**A.** 5

**Q.** And the “Delta MST” value (Mus musculus [12])?
**A.** 7.3

**Q.** And the Toxic deaths (Mus musculus [13])?
**A.** 5

**Q.** And the Cures/no. of animals (Plasmodium cynomolgi [14])?
**A.** 2

**Q.** What about the Cures (Plasmodium berghei [15]) of the same compound?
**A.** 5

**Q.** What about the Cures/no. of animals (Plasmodium cynomolgi [16]) of the same compound?
**A.** 2

**Q.** And the Cures/no. of animals (Plasmodium cynomolgi [17])?
**A.** 1

**Q.** What about the Cures (Mus musculus [18]) of the same compound?
**A.** 2

**Q.** What does the source list for `CCCCCCCCCCCOc1c(OC)cc(NC(C)CCCN)c2nccc(C)c12` (centres undefined)?
**A.** Cures (Mus musculus [19]): 5; Cures/no. of animals (Plasmodium cynomolgi [20]): 2; Delta MST (Mus musculus [21]): 3.7; Cures (Mus musculus [22]): 2; Cures (Mus musculus [23]): 5; Cures (Plasmodium berghei [15]): 1; Cures (Mus musculus [24]): 5; Cures/no. of animals (Plasmodium cynomolgi [25]): 1; Delta MST (Plasmodium berghei [26]): 1; Cures/no. of animals (Plasmodium cynomolgi [27]): 0

**Q.** What does the source list for `CCCCCCOc1c(OC)cc(NC(C)CCCN)c2nccc(C)c12` (centres undefined) [WR-242511]?
**A.** Toxic deaths (Mus musculus [9]): 3; Cures/no. of animals (Plasmodium cynomolgi [28]): 3; Toxic deaths (Plasmodium berghei [10]): 5; Cures (Mus musculus [1]): 1; Cures/no. of animals (Plasmodium cynomolgi [29]): 0; Cures/no. of animals (Plasmodium cynomolgi [30]): 5; Toxic deaths (Mus musculus [13]): 5; Cures (Mus musculus [22]): 4; Cures (Mus musculus [4]): 1; Cures (Plasmodium berghei [15]): 5; Cures (Mus musculus [8]): 1; Cures/no. of animals (Plasmodium cynomolgi [17]): 1; Cures (Mus musculus [18]): 5

**Q.** `CCCCCCCCCCOc1c(OC)cc(NC(C)CCCN)c2nccc(C)c12` (centres undefined) was tested. Which Cures (Mus musculus [19]) did it give?
**A.** 4

**Q.** And the Cures/no. of animals (Plasmodium cynomolgi [29])?
**A.** 0

**Q.** And the “Delta MST” value (Mus musculus [21])?
**A.** 1.8

**Q.** What about the Cures (Mus musculus [22]) of the same compound?
**A.** 4

**Q.** And the Cures (Mus musculus [23])?
**A.** 5

**Q.** What about the Cures (Plasmodium berghei [15]) of the same compound?
**A.** 3

**Q.** What about the Cures (Mus musculus [24]) of the same compound?
**A.** 4

**Q.** And the Cures/no. of animals (Plasmodium cynomolgi [25])?
**A.** 1

**Q.** And the Cures/no. of animals (Plasmodium cynomolgi [27])?
**A.** 0

**Q.** And the Cures (Mus musculus [18])?
**A.** 2

**Q.** Which results are given for `CCCCCCCOc1c(OC)cc(NC(C)CCCN)c2nccc(C)c12` (centres undefined)?
**A.** Toxic deaths (Mus musculus [9]): 1; Toxic deaths (Plasmodium berghei [10]): 5; Cures (Mus musculus [1]): 3; Cures/no. of animals (Plasmodium cynomolgi [31]): 0; Toxic deaths (Mus musculus [13]): 5; Cures (Mus musculus [22]): 2; Cures (Mus musculus [4]): 3; Cures (Plasmodium berghei [15]): 4; Cures/no. of animals (Plasmodium cynomolgi [32]): 2; Cures/no. of animals (Plasmodium cynomolgi [33]): 4; Delta MST (Mus musculus [34]): 7.9; Cures/no. of animals (Plasmodium cynomolgi [35]): Toxic; Cures (Mus musculus [18]): 5

**Q.** What does the source list for `CCCCOc1c(OC)cc(NC(C)CCCN)c2ncccc12` (centres undefined)?
**A.** Toxic deaths (Mus musculus [9]): 3; Toxic deaths (Plasmodium berghei [10]): 5; Toxic deaths (Mus musculus [11]): 2; Delta MST (Mus musculus [21]): 4.1; Cures/no. of animals (Plasmodium cynomolgi [7]): 2; Delta MST (Mus musculus [36]): 6.7; Cures/no. of animals (Plasmodium cynomolgi [37]): 2; Delta MST (Plasmodium berghei [26]): 6.5; Cures/no. of animals (Plasmodium cynomolgi [35]): Toxic
